Screening data deposited in PubChem BioAssay by several laboratories.
Compounds with a hit are over-represented: about 1% of the library has one in this group of screens.
Lipid droplet = inhibitors of hepatocyte lipid droplet formation, primary screen, imaging, high-throughput imaging, BODIPY stain | AML12 mouse hepatocytes, oleate lipid droplets | inhibition, % at 6.5 µM | 0.4% of 240,000 active | AID 1656, 2009;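 active means lipid droplet intensity inhibited by at least 50%, with more than 500 cells counted; inconclusive means wells with under 300 cells, treated as cytotoxic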
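Assay system: AML12 mouse liver cells | Compound: 6.5 µM single-point dosing | Schedule: Overnight exposure | Technique: Fluorescence imaging, 20x objective, two fields per well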
Arrestin-AP2 inh = inhibitors of beta-arrestin/AP2 binding, primary screen, biochemical, GPCR trafficking, flow cytometry | beta-arrestin 1 C-terminal peptide binding to AP2 beta2-adaptin appendage (human) | FITC-arrestin peptide / GST-AP2 beads; AP2 beta2 appendage carries R879A mutation | inhibition, % at 10 µM | 0.31% of 340,000 active;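 active means inhibition above a set limit, near 3 SD of compounds lacking own fluorescence, cut at about 54% in these data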
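System: GST-AP2 R879A glutathione beads | Also added: FITC-arrestin peptide, 50 nM | Times: 12 min plus 1 h, RT | Signal: Bead flow cytometry, FITC channel | Buffer or medium: PBS with 0.05% Tween 20 and 0.1% BSA | Read-out basis: Percent drop in bead-associated FITC signal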
Fh CTSL1 inh = Fasciola hepatica cathepsin L1 inhibitors, primary screen, counter-screen for PFM18AAP inhibitor project, biochemical, QFRET, fluorogenic peptide substrate; AID 1906, 2009; recombinant F. hepatica cathepsin L1, Z-Leu-Arg-MCA fluorescence; inhibition, % at 5.96 µM; 0.49% of 300,000 active;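 active means inhibition above the mean of all tested compounds plus 3 SD, set per screening campaign, cut at about 17% in these data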
pCIP destab = p/CIP-EGFP fusion destabilizers, primary screen, fluorescence, F442A cells; 0.01% of 290,000 active; decrease of EGFP signal, % at 10 µM; AID 1984, 2009; Q05BA5; 16 h;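 active means EGFP signal decrease of at least 30% at 10 µM or well 3 SD below plate mean, unless failing retest; inactive means the rest, including hits failing retest or dose response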
Hep lipid conf = hepatocyte lipid droplet accumulation inhibitors, confirmation, imaging, AML12 mouse hepatocytes, single concentration, high-content. shares compounds with Lipid droplet. BODIPY lipid droplet imaging; droplets induced with 100 µM oleic acid. inhibition, % at 5.2 µM. 65% of 870 active. AID 463183, 2010;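 active means inhibition of lipid droplet metric at least 50%, with more than 300 cells in each of four replicates; inconclusive means wells under 300 cells, flagged as toxic or low count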
AML12 cytotox = AML12 hepatocyte cytotoxicity, counter-screen for hepatic lipid droplet formation project, imaging, DAPI nuclear morphology imaging | shares compounds with Lipid droplet | AID 463200, 2010 | 3% of 870 active | AML12 mouse hepatocytes; hits give high values; cells fed 100 µM oleate overnight | z-score at 5 µM; in the data active means z-score above about 6.3;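 further: compound exposure lasted overnight at 37 °C before fixation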
AML12 tox conf = AML12 hepatocyte cytotoxicity, confirmation, cytotoxicity control for hepatic lipid droplet formation project, cell-based, single concentration | shares compounds with Lipid droplet | AML12 mouse hepatocyte viability, ATP luminescence; cells loaded with 100 µM oleic acid | cytotoxicity, % at 50 µM | 530 tested, under 10 active | AID 463219, 2010;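 active means cytotoxicity above 50% in each of four replicates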;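 further: compound exposure lasted overnight at 37 °C before the ATP read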
Hits are given with their value; – = inactive; ? = inconclusive; · = not tested or not shown; ! = not active in a repeat.

SMILES	Lipid droplet	Arrestin-AP2 inh	Fh CTSL1 inh	pCIP destab	Hep lipid conf	AML12 cytotox	AML12 tox conf
CN(C1=C(NC(=O)c2ccc(Cl)cc2)C(=O)c2ccccc2C1=O)c1ccccc1	69	–	–	–	91	–	·
COc1ccc2nc(N=Nc3ccc(O)c4ccccc34)sc2c1	71	–	–	–	105	–	·
COc1n[nH]c(C(=O)Nc2cc(F)ccc2C)c1[N+](=O)[O-]	55	–	–	–	–	–	·
Cc1nc(Nc2ccc(O)cc2)c2c3c(sc2n1)CCCC3	60	–	–	–	75	–	·
COCCNC(=S)N1CCc2cc(OC)c(OC)cc2C1COc1cc(C)cc(C)c1 (stereo not drawn)	62	–	–	–	90	–	–
CCN(C(=O)COC(=O)CNS(=O)(=O)c1ccc2ccccc2c1)C1CCCCC1	·	–	–	·	·	·	·
c1ccc2c(c1)OCC(CNCC1COc3ccccc3O1)O2 (stereo not drawn)	–	–	–	–	·	·	·
COc1cc(CNC(=O)c2cccc(COc3ccc(Cl)cc3)c2)cc(OC)c1	57	–	–	–	92	–	–
CCCN1C(=O)/C(=C\C=C2\N(CC)c3ccccc3C2(C)C)SC1=S	111	–	·	–	115	–	–
Nc1nc(-c2ccccc2)c(N=Nc2cccc3ccccc23)s1	113	–	–	–	115	–	–
O=[N+]([O-])c1ccc(O)c(P(=O)(c2ccccc2)c2ccccc2)c1	·	–	–	–	·	·	·
COc1ccc(Cl)cc1NC(=O)CCNC(=O)OCc1ccccc1	63	–	–	–	100	–	–
Cc1ccccc1OCc1n(CC(=O)OC2CC(C)CCC2C(C)C)c2ccccc2[n+]1C (stereo not drawn)	54!	–	–	–	–	–	·
C=C1C[C@@]23CCC4[C@@](C)(CCC[C@@]4(C)C(=O)OC)C2CC[C@]1(OC(C)=O)C3 (stereo partly drawn)	·	–	·	·	·	·	·
Cc1cc(C)cc(NC(=O)CCC(=O)Nc2cc(C)on2)c1	75	–	–	–	71	–	–
COc1cccc(CN2CCN(Cc3cc4ccccc4o3)CC2CCO)c1 (stereo not drawn)	–	–	–	–	·	·	·
Cc1cccc(CN2C(=O)N/C(=C/c3cc(C)n(-c4cc(C)ccn4)c3C)C2=O)c1	81	–	–	–	105	–	–
COc1ccc(N(C)C(=O)c2cn(CC(C)C)c(=O)c3cc(OC)c(OC)cc23)cc1	·	–	–	–	·	·	·
O=C(c1cc2ccccc2o1)N1CCN(c2ccccc2Cl)CC1	–	–	–	–	·	·	·
COc1cc2c3nnc(-c4ccc(F)cc4)c-3cn(Cc3cccc(C)c3)c2cc1OC	54	–	–	–	–	–	·
CC(C)(C)NC(=O)CSc1nc2ccc(Nc3nc(N4CCOCC4)nc(N4CCOCC4)n3)cc2s1	53	–	–	–	89	–	–
Cc1ccc(N(C(=O)Cn2nnc(-c3ccc(F)cc3)n2)C(C(=O)NC(C)(C)C)c2ccncc2)cc1 (stereo not drawn)	–	–	–	–	·	·	·
O=C(COc1ccc2ccccc2c1Br)N1CCCCC1	–	–	–	–	·	·	·
C=CCN1C(=O)c2ccccc2Sc2ccc(C(=O)NCC(OC)OC)cc21	55	–	–	–	–	–	·
COc1ccc(-c2csc(NC(=O)c3ccc(OCC(=O)N4CCOCC4)c(OC)c3)n2)cc1	83	–	–	–	107	–	–
SMILES	Lipid droplet	Arrestin-AP2 inh	Fh CTSL1 inh	pCIP destab	Hep lipid conf	AML12 cytotox	AML12 tox conf
Cc1cc(C(=O)c2ccc3ccccc3c2)c(C)o1	·	–	–	·	·	·	·
O=C(Nc1ccc(Br)cc1)c1cccc2c1C(=O)N(C1CCCCC1)C2	–	–	–	–	·	·	·
COc1ccc(C(=O)NNC(=O)c2ccncc2)cc1	–	–	–	–	·	·	·
CCOC(=O)C1=C(COC(=O)c2ccc(OC(C)C)cc2)NC(=O)NC1C (stereo not drawn)	·	–	–	·	·	·	·
CCc1cc2c(=O)c(-c3nc4ccccc4n3C)c(C)oc2c(CN2CCOCC2)c1O	50	–	–	–	88	–	–
C/C=C(/C)C(=O)O[C@@H]1[C@H](OC(=O)C=C(C)C)c2c(ccc3ccc(=O)oc23)OC1(C)C	54	–	–	–	–	–	·
COc1ccc(NC(=O)c2sccc2C)cn1	60	–	–	–	–	–	·
CN(C)c1ccc(/C=C2/C=C(c3ccc4c(c3)CCCC4)OC2=O)cc1	–	–	–	–	·	·	·
CCCCn1c(O)c(/C=C/C=C/C=Nc2ccccc2)sc1=S	61	–	–	–	–	–	·
COc1ccc(NC(=O)Cc2c(C)n(C(=O)c3ccc(Cl)cc3)c3ccc(OC)cc23)cc1	83	–	–	–	98	–	·
Cc1cc(C)n2nc(C(=O)N/N=C/c3c4ccccc4cc4ccccc34)nc2n1	66	–	–	–	103	–	–
O=C(Nc1cccc(S(=O)(=O)N2CCOCC2)c1)c1ccc(Cl)c([N+](=O)[O-])c1	61	–	–	–	–	–	·
O=C(O)CCC(=O)Nc1nnc(C(F)(F)F)s1	·	–	–	–	·	·	·
Cc1ccc(-n2nc(C)c(C3C(C#N)=C(N)OC4=C3C(=O)CC(C)(C)C4)c2Cl)cc1 (stereo not drawn)	·	·	·	–	·	·	·
CCOC(=O)C1=C(C)n2c(s/c(=C3\C(=O)Nc4ccccc43)c2=O)=NC1c1ccc(OC)cc1 (stereo not drawn)	80	–	–	–	–	–	·
O=C(CCNC(=O)C1CCN(S(=O)(=O)c2ccc(F)cc2)CC1)NCc1ccccc1Cl	51	–	–	–	–	–	·
CCCCNc1nc2c(-c3ccccc3)nnn2c2ccccc12	–	–	–	–	·	·	·
O=C(Nc1ccc(Cl)c([N+](=O)[O-])c1)c1ccco1	–	–	–	–	·	·	·
COc1ccc(N=C/C=C2/C=C(c3ccccc3)OC(C)(C)O2)cc1	61	–	–	–	–	–	·
COc1ccc(C(=O)CCC(=O)NCCc2c[nH]c3ccccc23)cc1OC	123.8	–	–	–	98.7	–	–
CCN(CCn1cccn1)C(=O)c1cc(COc2ccc(F)cc2Cl)on1	55	–	–	–	–	–	·
O=C/C=C/c1c(-c2ccccc2)cc2oc3ccccc3cc1-2	70	–	–	–	–	–	·
CCCn1c(O)c(C=Nc2ccccc2)sc1=S	–	–	–	–	·	·	·
